Results published in ChEMBL document CHEMBL4765352, “Discovery of AdipoRon analogues as novel AMPK activators without inhibiting mitochondrial complex I” (Eur J Med Chem, 2020).
Calls of active or inactive are those of the source. No cut-off for these calls is given here.

How the values were obtained:
[1] = Metabolic stability in human liver microsomes assessed as half life preincubated for 5 mins followed by NADPH addition and measured up to 45 mins by LC/MS analysis; format: ADME, Microsome; conditions: time 50 min
Outline: (§1)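 Compound was preincubated with mouse (ICR/CD-1) or human liver microsomes in potassium phosphate buffer at 37 °C for 5 min, then NADPH was added to start the reaction. Samples were quenched with acetonitrile containing tolbutamide internal standard at 0, 5, 15, 30 and 45 min. Parent compound measured by LC/MS; ketanserin served as control.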

[2] = Induction of glucose consumption in mouse C2C12 cells at 10 uM measured after 12 hrs by glucose oxidase method (reference value: 100 %); format: functional
Outline: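 Differentiated C2C12 myotubes were switched to DMEM containing 2.75 g/L glucose and treated for 12 h at 37 °C, with cell-free blank wells as reference. Glucose left in the medium was measured by the GOD-POD method at 570 nm. Consumption was derived by subtraction and expressed as percentage of the DMSO group.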

C2C12 [3] = assay: Cytotoxicity against mouse C2C12 cells assessed as reduction in cell viability at 5 to 20 uM incubated for 24 to 72 hrs by MTT assay; format: cell-based; conditions: c2c12, 20 µM, dose lower 5 µM, time lower 24 hrs, dose upper 20 µM, time upper 72 hrs
Outline: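 MTT viability assay in C2C12, HepG2 and A549 cells. Exposure was 24 h or 72 h for C2C12 and 72 h for HepG2 and A549. Three replicates per group, compared with the 0 μM group by Student's t test.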

C2C12 [4] = assay: Activation of AMPK in mouse C2C12 cells with SiRNA-induced LKB1 knock down assessed as increase in ACC phosphorylation; format: cell-based
[5] = Toxicity in C57BL/6 mouse assessed as change in heart weight/body weight ratio at 50 to 200 mg/kg, ig administered for 4 weeks; format: organism-based; conditions: in vivo, po, 672 h, dose 50-200 mg/kg
Outline: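 Male C57BL/6 mice (6 per group) given 50, 100 or 200 mg/kg intragastrically daily for 4 weeks. Saline-perfused hearts were weighed and examined for gross morphology, with representative hearts chosen by similar body weight. Heart weight was expressed relative to body weight and to tibia length.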

[6] = Metabolic stability in ICR/CD-1 mouse liver microsomes assessed as compound remaining preincubated for 5 mins followed by NADPH addition and measured up to 45 mins by LC/MS analysis; format: ADME, Microsome; conditions: time 50 min, read-out: Stabilty; outline: as §1
[7] = Toxicity in db/db mouse assessed as effect on serum AST level at 100 mg/kg, ig administered for 10 weeks; format: organism-based; conditions: in vivo, po, 1680 h
Outline: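 db/db mice, 5 weeks old, grouped by matching baseline blood glucose and body weight. Dosed intragastrically once daily at 100 mg/kg in 0.5% methylcellulose; vehicle-treated db/db and db/m mice served as controls. Body weight and fasting blood glucose measured weekly. Serum ALT and AST measured after 10 weeks. Data given as mean ± SEM.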

BEAS-2B = assay: Activation of AMPK in human BEAS-2B cells harboring wild type LKB1; format: cell-based; conditions: filed as activator

- half-life [1]: 1.62 h
- remaining at 0.75 h [6]: 39%
Structure (SMILES): CC(C)(Oc1ccc(Cl)cc1)C(=O)Nc1ccc(OCc2ccc(C#N)cc2)cc1
- Activity [2]: 151.8%
- Activity (C2C12 [3]): Non-Toxic
- Activity (C2C12 [4]): inactive
- Activity [5]: Non-Toxic
- Activity [7]: Non-Toxic
- Activity (BEAS-2B): Active
